Experimental data reported in ChEMBL document CHEMBL1806442, “Synthesis of novel alkyltriazole tagged pyrido[2,3-d]pyrimidine derivatives and their anticancer activity” (Eur J Med Chem, 2011).
Converted amounts (≈) assume the structure as drawn.

How the values were obtained:
Type in all cases: functional, cell-based
U-937 = test: Cytotoxicity against human U937 cells after 24 hrs by MTT assay; details: U-937, 24 h
In short: (§1)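 Cells kept in RPMI-1640 with 10% heat-inactivated FBS, 1 mM NaHCO3, 2 mM L-glutamine and 100 units/ml antibiotic. Seeded at 2 × 10^4 per well in 0.1 ml, left overnight, then given graded compound from DMSO stocks for 24 h. MTT added for a further 3 h at 37 °C, formazan dissolved in DMSO and read at 570 nm. Percent viability inhibition taken against untreated control; IC50 from linear regression.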

THP-1 = test: Cytotoxicity against human THP1 cells after 24 hrs by MTT assay; details: THP-1, 24 h; in short: as §1
COLO 205 = test: Cytotoxicity against human COLO205 cells after 24 hrs by MTT assay; details: COLO 205, 24 h; in short: as §1

CCc1nc2nc(-c3ccccc3)cc(C(F)(F)F)c2c(=O)n1Cc1cn(CCC(F)(F)C(F)(F)C(F)(F)C(F)(F)C(F)(F)C(F)(F)F)nn1
IC50 (U-937): > 200 µg/mL
IC50 (THP-1): > 200 µg/mL
IC50 (COLO 205): > 200 µg/mL

Cc1nc2nc(-c3ccccc3)cc(C(F)(F)F)c2c(=O)n1Cc1cn(-c2ccccc2)nn1
IC50 (U-937): > 200 µg/mL
IC50 (THP-1): > 200 µg/mL
IC50 (COLO 205): > 200 µg/mL

CCCCCCc1nc2nc(-c3ccccc3)cc(C(F)(F)F)c2c(=O)n1Cc1cn(CCC(F)(F)C(F)(F)C(F)(F)C(F)(F)C(F)(F)C(F)(F)C(F)(F)C(F)(F)F)nn1
IC50 (U-937): > 200 µg/mL
IC50 (THP-1): > 200 µg/mL
IC50 (COLO 205): > 200 µg/mL

FC(F)(F)c1cc(-c2ccccc2)nc2nc(-c3ccccc3)nc(OCc3cn(CCC(F)(F)C(F)(F)C(F)(F)C(F)(F)C(F)(F)C(F)(F)C(F)(F)C(F)(F)F)nn3)c12
IC50 (U-937): 44.4 µg/mL (≈ 49.6 µM)
IC50 (THP-1): > 200 µg/mL
IC50 (COLO 205): > 200 µg/mL

CC(C)c1nc2nc(-c3ccccc3)cc(C(F)(F)F)c2c(=O)n1Cc1cn(CCC(F)(F)C(F)(F)C(F)(F)C(F)(F)C(F)(F)C(F)(F)C(F)(F)C(F)(F)F)nn1
IC50 (U-937): 8.35 µg/mL (≈ 9.7 µM)
IC50 (THP-1): 142 µg/mL (≈ 165 µM)
IC50 (COLO 205): > 200 µg/mL

COc1cc([C@@H]2c3cc4c(cc3[C@@H](O[C@@H]3O[C@@H]5CO[C@@H](C)O[C@H]5[C@H](O)[C@H]3O)[C@H]3COC(=O)[C@H]23)OCO4)cc(OC)c1O [ETOPOSIDE]
IC50 (U-937): 17.9 µg/mL (≈ 30.5 µM)
IC50 (THP-1): 2.16 µg/mL (≈ 3.67 µM)
IC50 (COLO 205): 7.24 µg/mL (≈ 12.3 µM)

CCCCCCCCCCn1cc(Cn2c(C)nc3nc(-c4ccccc4)cc(C(F)(F)F)c3c2=O)nn1
IC50 (U-937): 6.2 µg/mL (≈ 11.8 µM)
IC50 (THP-1): 11.3 µg/mL (≈ 21.4 µM)
IC50 (COLO 205): 15 µg/mL (≈ 28.5 µM)

CCCCCCCCCCn1cc(Cn2cnc3nc(-c4ccccc4)cc(C(F)(F)F)c3c2=O)nn1
IC50 (U-937): 8.16 µg/mL (≈ 15.9 µM)
IC50 (THP-1): 16.9 µg/mL (≈ 33 µM)
IC50 (COLO 205): 19.2 µg/mL (≈ 37.6 µM)

Cc1nc(OCc2cn(CCC(F)(F)C(F)(F)C(F)(F)C(F)(F)C(F)(F)C(F)(F)C(F)(F)C(F)(F)F)nn2)c2c(C(F)(F)F)cc(-c3ccccc3)nc2n1
IC50 (U-937): 22.4 µg/mL (≈ 26.9 µM)
IC50 (THP-1): 107 µg/mL (≈ 129 µM)
IC50 (COLO 205): > 200 µg/mL

CCCCCCc1nc2nc(-c3ccccc3)cc(C(F)(F)F)c2c(=O)n1Cc1cn(CCC(F)(F)C(F)(F)C(F)(F)C(F)(F)C(F)(F)C(F)(F)F)nn1
IC50 (U-937): 7.56 µg/mL (≈ 9.42 µM)
IC50 (THP-1): > 200 µg/mL
IC50 (COLO 205): 132 µg/mL (≈ 165 µM)

CCCCCCCCCCn1cc(Cn2c(CC)nc3nc(-c4ccccc4)cc(C(F)(F)F)c3c2=O)nn1
IC50 (U-937): 17.8 µg/mL (≈ 33 µM)
IC50 (THP-1): 82.6 µg/mL (≈ 153 µM)
IC50 (COLO 205): > 200 µg/mL

O=c1c2c(C(F)(F)F)cc(-c3ccccc3)nc2ncn1Cc1cn(CCC(F)(F)C(F)(F)C(F)(F)C(F)(F)C(F)(F)C(F)(F)C(F)(F)C(F)(F)F)nn1
IC50 (U-937): > 200 µg/mL
IC50 (THP-1): 79.1 µg/mL (≈ 96.7 µM)
IC50 (COLO 205): 163 µg/mL (≈ 199 µM)

Cc1nc2nc(-c3ccccc3)cc(C(F)(F)F)c2c(=O)n1Cc1cn(CCC(F)(F)C(F)(F)C(F)(F)C(F)(F)C(F)(F)C(F)(F)F)nn1
IC50 (U-937): > 200 µg/mL
IC50 (THP-1): > 200 µg/mL
IC50 (COLO 205): > 200 µg/mL

CCc1nc(OCc2cn(CCC(F)(F)C(F)(F)C(F)(F)C(F)(F)C(F)(F)C(F)(F)F)nn2)c2c(C(F)(F)F)cc(-c3ccccc3)nc2n1
IC50 (U-937): 9.22 µg/mL (≈ 12.4 µM)
IC50 (THP-1): > 200 µg/mL
IC50 (COLO 205): > 200 µg/mL

Cc1nc2nc(-c3ccccc3)cc(C(F)(F)F)c2c(=O)n1Cc1cn(CCC(F)(F)C(F)(F)C(F)(F)C(F)(F)C(F)(F)C(F)(F)C(F)(F)C(F)(F)F)nn1
IC50 (U-937): 124 µg/mL (≈ 149 µM)
IC50 (THP-1): > 200 µg/mL
IC50 (COLO 205): > 200 µg/mL

CCc1nc2nc(-c3ccccc3)cc(C(F)(F)F)c2c(=O)n1Cc1cn(CCC(F)(F)C(F)(F)C(F)(F)C(F)(F)C(F)(F)C(F)(F)C(F)(F)C(F)(F)F)nn1
IC50 (U-937): > 200 µg/mL
IC50 (THP-1): > 200 µg/mL
IC50 (COLO 205): > 200 µg/mL
